Drawing on ChEMBL document CHEMBL1148648, “Novel 1,3-disubstituted 8-(1-benzyl-1H-pyrazol-4-yl) xanthines: high affinity and selective A2B adenosine receptor antagonists” (J Med Chem, 2006), this text covers Ratio Ki and Ki for 19 compounds.

The target of test [1] is Adenosine receptors; A1 & A2b (Homo sapiens) (UniProt P30542+P29275). Nature of the test: Selectivity for human adenosine A2b receptor over adenosine A1 receptor. In kind it is protein assay.
For test [2], the target named is Adenosine A2 receptor (Homo sapiens) (UniProt P29275+P29274). Description: Selectivity for human adenosine A2b receptor over adenosine A2a receptor. In kind it is protein assay.
The target of a further test is T1, Adenosine receptor A1 (Homo sapiens, UniProt P30542).
T1 sequence (P30542 whole entry): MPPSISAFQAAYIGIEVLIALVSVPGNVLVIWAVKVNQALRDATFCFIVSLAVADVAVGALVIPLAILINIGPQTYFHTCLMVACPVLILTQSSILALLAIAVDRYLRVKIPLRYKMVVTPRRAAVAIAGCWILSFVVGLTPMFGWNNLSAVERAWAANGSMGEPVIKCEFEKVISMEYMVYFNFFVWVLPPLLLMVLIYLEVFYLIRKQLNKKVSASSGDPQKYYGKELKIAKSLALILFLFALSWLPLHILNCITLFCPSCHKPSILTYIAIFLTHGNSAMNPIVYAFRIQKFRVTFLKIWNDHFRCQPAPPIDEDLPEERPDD
Nature of the test: Displacement of [3H]CPX from human adenosine A1 receptor expressed in CHO cells. (In general: Loss of bound radioactivity is the signal in a displacement assay; it reports binding, not function.)

In a further test the target is Adenosine receptor A2a (Homo sapiens, UniProt P29274). Nature of the test: Displacement of [3H]ZM-241385 from human adenosine A2a receptor expressed in HEK cells. In kind it is cell-based, HEK293.
A further test concerns the target T2, Adenosine receptor A2b (Homo sapiens, UniProt P29275).
T2 sequence (P29275 whole entry): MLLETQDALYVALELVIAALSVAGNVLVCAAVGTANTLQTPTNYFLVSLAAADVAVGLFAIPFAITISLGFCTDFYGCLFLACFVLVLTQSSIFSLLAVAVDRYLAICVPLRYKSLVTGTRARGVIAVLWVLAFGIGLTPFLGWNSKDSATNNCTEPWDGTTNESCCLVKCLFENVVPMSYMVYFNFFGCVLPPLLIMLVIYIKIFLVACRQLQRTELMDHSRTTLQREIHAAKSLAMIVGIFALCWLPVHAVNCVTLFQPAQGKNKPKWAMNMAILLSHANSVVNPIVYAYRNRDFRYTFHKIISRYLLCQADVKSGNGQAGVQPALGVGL
Description: Displacement of [3H]ZM241385 from human adenosine A2b receptor expressed in HEK cells. In kind it is cell-based, HEK293.

The target of another test is T3, Adenosine receptor A3 (Homo sapiens, UniProt P0DMS8).
T3 sequence (P0DMS8 whole entry): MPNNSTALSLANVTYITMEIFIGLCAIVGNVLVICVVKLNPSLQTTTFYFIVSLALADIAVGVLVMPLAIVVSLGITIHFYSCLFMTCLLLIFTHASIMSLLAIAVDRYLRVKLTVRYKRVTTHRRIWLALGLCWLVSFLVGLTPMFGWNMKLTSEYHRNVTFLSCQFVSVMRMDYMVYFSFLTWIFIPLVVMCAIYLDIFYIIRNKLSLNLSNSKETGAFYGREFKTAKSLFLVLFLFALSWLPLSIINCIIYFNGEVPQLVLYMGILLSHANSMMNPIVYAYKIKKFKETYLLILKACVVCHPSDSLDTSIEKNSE
Nature of the test: Displacement of [125I]AB-MECA from human adenosine A3 receptor expressed in CHO cells. In kind it is cell-based. The essentials:
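Membranes from CHO cells stably expressing human A3 receptor, prepared like the A2B membranes. Incubated 90 min at 25 °C with gentle agitation, then filtered and washed 4× in ice-cold TM buffer. Nonspecific binding was defined with 1 µM IB-MECA.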

In test [3] the target is Adenosine receptors; A2b & A3 (Homo sapiens) (UniProt P29275+P0DMS8). Nature of the test: Selectivity for human adenosine A2b receptor over adenosine A3 receptor. In kind it is protein assay.

Molecules are shown by their SMILES.

Chain of Adenosine receptor A2a (P29274 whole entry): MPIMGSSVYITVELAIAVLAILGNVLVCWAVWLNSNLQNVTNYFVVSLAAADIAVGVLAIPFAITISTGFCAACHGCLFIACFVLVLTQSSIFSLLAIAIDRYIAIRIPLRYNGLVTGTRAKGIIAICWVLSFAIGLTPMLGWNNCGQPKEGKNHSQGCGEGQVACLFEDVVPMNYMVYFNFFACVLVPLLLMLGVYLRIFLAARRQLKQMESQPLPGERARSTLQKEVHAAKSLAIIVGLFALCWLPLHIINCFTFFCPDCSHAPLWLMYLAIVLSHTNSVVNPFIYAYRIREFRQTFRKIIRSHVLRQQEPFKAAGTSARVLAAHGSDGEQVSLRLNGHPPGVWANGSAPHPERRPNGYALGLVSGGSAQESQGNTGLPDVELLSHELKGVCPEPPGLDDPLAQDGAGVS

`CCCn1c(=O)c2nc(-c3cnn(CCCc4ccccc4)c3)[nH]c2n(CCC)c1=O`: the Ratio Ki in test [1] worked out at 0.7; in test [2], 2. Moreover, the Ki – broadly, the dissociation constant of the complex between target and ligand, obtained from inhibition or displacement – on Adenosine receptor A1 amounted to 0.077 µM; at Adenosine receptor A2a, 0.22 µM; at Adenosine receptor A2b, 0.1 µM.
Regarding `CCCn1c(=O)c2[nH]c(-c3cc(NC(=O)Cc4ccc(OC)c(OC)c4)nn3C)nc2n(CCC)c1=O`, the Ki on Adenosine receptor A1, at Adenosine receptor A2a and at Adenosine receptor A3 was over 1 µM each time.
As to `CCCn1c(=O)c2nc(-c3cnn(Cc4ccc(F)c(F)c4)c3)[nH]c2n(CCC)c1=O`, the Ratio Ki was 7 in test [1] and 8 in test [2]. Besides, the Ki on Adenosine receptor A1 is 0.17 µM; on Adenosine receptor A2a it was 0.28 µM; on Adenosine receptor A2b, 0.035 µM.
Take `CCCn1c(=O)c2[nH]c(-c3cn[nH]c3)nc2n(CCC)c1=O`: the Ki on Adenosine receptor A1 came out at 0.02 µM; at Adenosine receptor A2a it was 0.23 µM; on Adenosine receptor A2b, 0.009 µM; at Adenosine receptor A3, 0.023 µM.
In the case of `CCn1c(=O)c2nc(-c3cnn(Cc4cccc(F)c4)c3)[nH]c2n(CC)c1=O`, the figures for the Ratio Ki in test [1] and in test [2] were 76 and 58, respectively. Moreover, the Ki at Adenosine receptor A1 is 0.38 µM; on Adenosine receptor A2a, 0.29 µM; at Adenosine receptor A2b it was 0.005 µM.
`Cn1c(=O)c2nc(-c3cnn(Cc4cccc(C(F)(F)F)c4)c3)[nH]c2n(C)c1=O`: the Ratio Ki came to 990 in test [1], 690 in test [2] and 1000 in test [3]. Also, the Ki on Adenosine receptor A1 is 0.99 µM; on Adenosine receptor A2a, 0.69 µM; at Adenosine receptor A2b it was 0.001 µM; at Adenosine receptor A3 it was 1 µM.
As to `Cn1c(=O)c2nc(-c3cnn(Cc4ccccc4)c3)[nH]c2n(C)c1=O`, the Ratio Ki was 2 in test [1] and 1 in test [2]. For the same compound, the Ki is over 6 µM on Adenosine receptor A1, 3.5 µM at Adenosine receptor A2a and 2.3 µM on Adenosine receptor A2b.
Consider `Cn1c(=O)c2[nH]c(-c3cnn(Cc4cccc(F)c4)c3)nc2n(C)c1=O`, for which the Ratio Ki turned out to be 17 in test [1] and 7 in test [2]. Moreover, the Ki on Adenosine receptor A1 came to 0.46 µM; on Adenosine receptor A2a it was 0.2 µM; at Adenosine receptor A2b, 0.027 µM.
In the case of `CCCn1c(=O)c2[nH]c(-c3cnn(Cc4cccc(F)c4)c3)nc2n(CCC)c1=O`, the Ratio Ki in test [1] worked out at 13; in test [2], 18; in test [3], 4. Further, the Ki at Adenosine receptor A1 was 0.17 µM; on Adenosine receptor A2a, 0.23 µM; at Adenosine receptor A2b, 0.014 µM; on Adenosine receptor A3 it was 0.056 µM.
`CCCn1c(=O)c2nc(-c3cnn(CCc4ccccc4)c3)[nH]c2n(CCC)c1=O`: the Ratio Ki amounted to 0.2 in test [1] and 7 in test [2]. Further, the results for the inhibitory constant (Ki) at Adenosine receptor A1, on Adenosine receptor A2a and at Adenosine receptor A2b were 0.017 µM, 0.57 µM and 0.074 µM, respectively.
For `CCCn1c(=O)c2nc(-c3cnn(Cc4cccc(Cl)c4F)c3)[nH]c2n(CCC)c1=O`, in that order: 9, 13, 0.53 µM, 0.87 µM and 0.058 µM.
As to `CCCn1c(=O)c2nc(-c3cnn(Cc4ccc(C(F)(F)F)cc4)c3)[nH]c2n(CCC)c1=O`, the Ratio Ki in test [1] stood at 2; in test [2], 7. Moreover, the results for the Ki on Adenosine receptor A1, on Adenosine receptor A2a and at Adenosine receptor A2b were 0.041 µM, 0.15 µM and 0.02 µM, respectively.
For `CCn1c(=O)c2nc(-c3cnn(Cc4cccc(C(F)(F)F)c4)c3)[nH]c2n(CC)c1=O` the same measures were 44, 34, 0.57 µM, 0.45 µM and 0.013 µM.
`CCCn1c(=O)c2nc(-c3cnn(Cc4cccc(Cl)c4)c3)[nH]c2n(CCC)c1=O`: the Ratio Ki came out at 2 in test [1] and 4 in test [2]. The Ki amounted to 0.031 µM at Adenosine receptor A1, 0.079 µM at Adenosine receptor A2a and 0.018 µM at Adenosine receptor A2b.
As for `CCCn1c(=O)c2nc(-c3cnn(Cc4cc(C(F)(F)F)ccc4Cl)c3)[nH]c2n(CCC)c1=O`, the results for the Ratio Ki in test [1], in test [2] and in test [3] were 54, 63 and 129, respectively. Moreover, the Ki on Adenosine receptor A1 stood at 1.2 µM; at Adenosine receptor A2a, 1.4 µM; on Adenosine receptor A2b it was 0.022 µM; at Adenosine receptor A3 it was 2.8 µM.
Turning to `CCCn1c(=O)c2[nH]c(-c3cnn(Cc4ccccc4)c3)nc2n(CCC)c1=O`, the Ratio Ki in test [1] was found to be 7; in test [2], 26; in test [3], 15. Moreover, the Ki on Adenosine receptor A1 was found to be 0.076 µM; on Adenosine receptor A2a, 0.29 µM; at Adenosine receptor A2b, 0.011 µM; on Adenosine receptor A3 it was 0.17 µM.
As for `CCCn1c(=O)c2nc(-c3cnn(Cc4ccc(Cl)cc4)c3)[nH]c2n(CCC)c1=O`, the Ratio Ki in test [1] was 0.5; in test [2] it was 4. For the same compound, the Ki came out at 0.007 µM on Adenosine receptor A1, 0.088 µM at Adenosine receptor A2a and 0.018 µM on Adenosine receptor A2b.
`CCCn1c(=O)c2nc(-c3cn[nH]c3)[nH]c2n(CCC)c1=O`: the Ratio Ki in test [1] amounted to 2; in test [2] it was 23; in test [3] it was 2.
In the case of `CCCn1c(=O)c2[nH]c(-c3cnn(Cc4cccc(C(F)(F)F)c4)c3)nc2n(CCC)c1=O`, the Ratio Ki in test [1] turned out to be 12; in test [2], 27; in test [3] it was 10. Further, the Ki amounted to 0.17 µM at Adenosine receptor A1, 0.4 µM on Adenosine receptor A2a, 0.014 µM on Adenosine receptor A2b and 0.15 µM at Adenosine receptor A3.
